Laboratory results: PMC5456262 (Biochemistry, 2017)
Values joined by “and” are separate entries in the source; they are usually repeats but may differ in a detail not shown here. Identical values can stand only once.

Legend:
I32C LacY = I32C LacY (Escherichia coli, UniProt P02920, I32C); experiment: NPG binding to control single-Cys mutant I32C, stopped-flow; settings: Figure S3
[1] = target: LacY mutant 35C/245C (H35C/N245C) (Escherichia coli, UniProt P02920, H35C/N245C); experiment: NPG binding to mutant 35C/245C solubilized in DDM, stopped-flow Trp151→NPG FRET
LacY mutant 35C/245C (H35C/N245C), sequence (P02920 whole entry H35C/N245C): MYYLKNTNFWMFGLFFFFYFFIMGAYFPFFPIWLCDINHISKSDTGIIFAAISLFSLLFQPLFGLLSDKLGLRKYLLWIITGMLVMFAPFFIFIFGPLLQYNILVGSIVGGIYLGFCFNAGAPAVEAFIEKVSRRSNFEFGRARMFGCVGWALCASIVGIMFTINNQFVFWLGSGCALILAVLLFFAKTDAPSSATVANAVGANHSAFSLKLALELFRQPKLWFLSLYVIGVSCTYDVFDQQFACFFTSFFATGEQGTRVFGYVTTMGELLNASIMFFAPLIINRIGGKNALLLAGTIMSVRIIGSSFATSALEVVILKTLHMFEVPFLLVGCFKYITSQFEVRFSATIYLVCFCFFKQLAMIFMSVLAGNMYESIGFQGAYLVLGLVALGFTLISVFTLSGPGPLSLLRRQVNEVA

WT LacY in PL = settings: cited from earlier work
[2] = target: LacY control mutants I32C, H35C, or N245C; experiment: Galactoside; format: binding, Escherichia coli; settings: range over three control mutants, presence or absence of Cu^2+
Procedure, shortened: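 Purified LacY single-Cys mutants were pretreated with CuSO4 (oxidizing) or 10 mM TCEP (reducing) for 10 min at room temperature, with stopped-flow final TCEP at 2 mM. Buffer was 50 mM NaPi pH 7.5, with 0.02% DDM for detergent-solubilized protein. Protein was preincubated 5 min with NPG at varied concentrations, then mixed by stopped-flow with 15 mM TDG. Trp151→NPG FRET was read at ex 295/em 340 nm, and single-exponential fits gave koff.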

[3] = target: mutant 32C/245C LacY–Nb9065 complex in PL (Escherichia coli, UniProt P02920, I32C/N245C); format: binding
mutant 32C/245C LacY–Nb9065 complex in PL, sequence (P02920 whole entry I32C/N245C, one chain of several): as the sequence (P02920 whole entry H35C/N245C) above, with I32C, C35H counted along it

[4] = target: LacY mutant 32C/245C (I32C/N245C) reconstituted into PL (Escherichia coli, UniProt P02920, I32C/N245C); experiment: biochemical; format: binding
LacY mutant 32C/245C (I32C/N245C) reconstituted into PL, sequence (P02920 whole entry I32C/N245C): as the sequence (P02920 whole entry H35C/N245C) above, with I32C, C35H counted along it

[5] = target: LacY mutant 32C/245C (I32C/N245C) (Escherichia coli, UniProt P02920, I32C/N245C); experiment: biochemical; format: binding
LacY mutant 32C/245C (I32C/N245C), sequence (P02920 whole entry I32C/N245C): as the sequence (P02920 whole entry H35C/N245C) above, with I32C, C35H counted along it

H35C LacY = H35C LacY (Escherichia coli, UniProt P02920, H35C); experiment: NPG binding to control single-Cys mutant H35C, stopped-flow; settings: Figure S3
H35C LacY, sequence (P02920 whole entry H35C): as the sequence (P02920 whole entry H35C/N245C) above, with C245N counted along it

N245C LacY = N245C LacY (Escherichia coli, UniProt P02920, N245C); experiment: NPG binding to control single-Cys mutant N245C, stopped-flow; settings: Figure S3
N245C LacY, sequence (P02920 whole entry N245C): as the sequence (P02920 whole entry H35C/N245C) above, with C35H counted along it

[6] = DDM, Cu^2+, directly measured NPG binding rates
[7] = Kd^app calculated = Kd(1 + kr/kf), DDM, cross-linked with Cu^2+
[8] = read-out: kon from two-step conformational selection fit

I32C LacY, sequence (P02920 whole entry I32C): as the sequence (P02920 whole entry H35C/N245C) above, with I32C, C35H, C245N counted along it

For `O=[N+]([O-])c1ccc(O[C@H]2O[C@H](CO)[C@H](O)[C@H](O)[C@H]2O)cc1` [NPG, 4-nitrophenyl α-D-galactopyranoside], the “kobs (sugar binding rate measured directly)” value (I32C LacY) was 20 s⁻¹, the “kobs limit at high sugar concentrations” value [1, 6] was 40 to 50 s⁻¹ and the Kd [1, 7] was 91 µM. The kon [1, 8] was 700000 ± 160000 M⁻¹ s⁻¹, the Kd (WT LacY in PL; WT LacY in PL) was 11 µM and the koff (WT LacY in PL; WT LacY in PL) was 111 s⁻¹. For the same compound, the “kon estimated from displacement experiments” value (WT LacY in PL; WT LacY reconstituted into PL) was 1e+07 M⁻¹ s⁻¹, the “kobs (sugar binding rate, independent of sugar concentration)” value (WT LacY in PL; reconstituted WT LacY) was 21 s⁻¹ and the Kd [2] was 3 to 17 µM. It also gave a koff [2] of 33 to 102 s⁻¹, a Kd [3] of 6 ± 2 µM and a kon ([3]; read-out: kon from concentration dependence of binding rates measured directly) of 3.7e+06 ± 200000 M⁻¹ s⁻¹. The Kd [4] was 7 ± 1 µM, the “sugar binding (NPG displacement)” value ([4]; PL, cross-linked in the presence of Cu^2+, 400 μM NPG) was “no sugar binding” and the “kobs (NPG binding rate measured directly, independent of NPG concentration)” value ([4]; PL, reducing conditions (TCEP), no Nb9065) was 2.2 ± 0.4 s⁻¹ and 2 s⁻¹. For the same compound, the koff ([4]; read-out: koff (displacement rate)) was 24 ± 3 s⁻¹, the “kobs limit at high sugar concentrations” value [5, 6] was 40 to 50 s⁻¹ and the “koff (rate of NPG displacement by excess TDG)” value ([5]; DDM, cross-linked in the presence of Cu^2+) was 9.1 ± 0.9 s⁻¹. For the same compound, the Kd [5, 7] was 68 µM, the kon [5, 8] was 640000 ± 120000 M⁻¹ s⁻¹ and the “kobs (sugar binding rate measured directly)” value (H35C LacY) was 33 s⁻¹. For the same compound, the “kobs (sugar binding rate measured directly)” value (N245C LacY) was 26 s⁻¹.
